# Experimental data reported in ChEMBL document CHEMBL3272084, “Adamantane and protoadamantanealkanamines as potential anti-Parkinson agents” (J Med Chem, 1976).
# The source made the active and inactive calls. No cut-off for these calls is given here.
# Experiments:
# [1] = (§1) Acute toxicity in po dosed albino CFW mouse assessed as mortality measured over 48 hrs; format: organism-based; details: albino CFW, in vivo
# [2] = (§2) Acute toxicity in ip dosed albino CFW mouse assessed as mortality measured over 48 hrs; format: organism-based; details: albino CFW, in vivo
# [3] = system: Mus musculus; assay: Antiparkinsonian activity in CFW mouse assessed as reversal of reserpine-induced catalepsy at 0.20 mmol/kg, sc measured every 30 mins up to 1.5 hrs; format: functional, organism-based
# [4] = system: Mus musculus; assay: Antidepressant activity in CFW mouse assessed as reversal of reserpine-induced hypothermia by measuring temperature index at 0.20 mmol/kg, sc measured every 30 mins up to 1.5 hrs; format: functional, organism-based
# [5] = system: Mus musculus; assay: Antidepressant activity in CFW mouse assessed as reversal of reserpine-induced hypothermia by measuring temperature index at 0.04 mmol/kg, sc measured every 30 mins up to 1.5 hrs; format: functional
# [6] = system: Mus musculus; assay: Antiparkinsonian activity in CFW mouse assessed as reversal of reserpine-induced catalepsy at 0.08 mmol/kg, sc measured every 30 mins up to 1.5 hrs; format: functional, organism-based
# [7] = system: Rattus norvegicus; assay: Antiparkinsonian activity in Wistar rat assessed as reversal of reserpine-induced catalepsy at 0.11 mmol/kg, po measured every 30 mins up to 1.5 hrs; format: functional, organism-based
# [8] = system: Mus musculus; assay: Antidepressant activity in CFW mouse assessed as reversal of reserpine-induced hypothermia by measuring temperature index at 0.09 mmol/kg, sc measured every 30 mins up to 1.5 hrs; format: functional
# How it was run: (§3)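 Groups of five CFW mice received reserpine 4 mg/kg sc. After 2.5 h, rectal temperature was taken. The temperature index (TI) is the sum of the group's mean changes from its mean initial temperature at 30, 60 and 90 min. Scoring: 0 = no effect, 1 = TI 5–10, 2 = TI >10. A run was repeated if the reserpine control TI fell outside −5 to −15.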
# [9] = system: Mus musculus; assay: Antiparkinsonian activity in CFW mouse assessed as reversal of reserpine-induced catalepsy at 0.16 mmol/kg, sc measured every 30 mins up to 1.5 hrs; format: functional, organism-based
# [10] = system: Mus musculus; assay: Antidepressant activity in CFW mouse assessed as reversal of reserpine-induced hypothermia by measuring temperature index at 0.16 mmol/kg, sc measured every 30 mins up to 1.5 hrs; format: functional
# [11] = system: Mus musculus; assay: Antidepressant activity in CFW mouse assessed as reversal of reserpine-induced hypothermia by measuring temperature index at 0.03 mmol/kg, sc measured every 30 mins up to 1.5 hrs; format: functional; how it was run: as §3
# [12] = system: Mus musculus; assay: as §1; format: organism-based; details: in vivo, 48 h
# [13] = system: Mus musculus; assay: as §2; format: organism-based; details: in vivo, 48 h
# [14] = system: Mus musculus; assay: Antidepressant activity in CFW mouse assessed as reversal of reserpine-induced hypothermia by measuring temperature index at 0.14 mmol/kg, sc measured every 30 mins up to 1.5 hrs; format: functional
# [15] = system: Mus musculus; assay: Antiparkinsonian activity in CFW mouse assessed as reversal of reserpine-induced catalepsy at 0.14 mmol/kg, sc measured every 30 mins up to 1.5 hrs; format: functional, organism-based
# [16] = system: Mus musculus; assay: Antidepressant activity in CFW mouse assessed as reversal of reserpine-induced hypothermia by measuring temperature index at 0.02 mmol/kg, sc measured every 30 mins up to 1.5 hrs; format: functional, organism-based
# [17] = system: Mus musculus; assay: Antiparkinsonian activity in CFW mouse assessed as reversal of reserpine-induced catalepsy at 0.02 mmol/kg, sc measured every 30 mins up to 1.5 hrs; format: functional, organism-based
# [18] = system: Rattus norvegicus; assay: Antiparkinsonian activity in Wistar rat assessed as reversal of reserpine-induced catalepsy at 0.16 mmol/kg, po measured every 30 mins up to 1.5 hrs; format: functional, organism-based
# [19] = system: Rattus norvegicus; assay: Potency index, ratio of compound to amantadine for antiparkinsonian activity in po dosed Wistar rat assessed as reversal of reserpine-induced catalepsy; format: functional
# [20] = system: Mus musculus; assay: Antiparkinsonian activity in CFW mouse assessed as reversal of reserpine-induced catalepsy at 0.09 mmol/kg, sc measured every 30 mins up to 1.5 hrs; format: functional, organism-based
# How it was run: (§4)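 Groups of five CFW mice were given reserpine 4 mg/kg sc, and catalepsy was assessed 2.5 h later. Reversal was scored 0–5: 0 no effect, 1 marginal, 2 significant, 3 marked, 4 approaching complete, 5 complete reversal.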
# [21] = system: Rattus norvegicus; assay: Antiparkinsonian activity in Wistar rat assessed as reversal of reserpine-induced catalepsy at 0.14 mmol/kg, po measured every 30 mins up to 1.5 hrs; format: functional, organism-based
# [22] = system: Mus musculus; assay: Antiparkinsonian activity in CFW mouse assessed as reversal of reserpine-induced catalepsy at 0.17 mmol/kg, sc measured every 30 mins up to 1.5 hrs; format: functional, organism-based
# [23] = system: Mus musculus; assay: Antidepressant activity in CFW mouse assessed as reversal of reserpine-induced hypothermia by measuring temperature index at 0.17 mmol/kg, sc measured every 30 mins up to 1.5 hrs; format: functional
# [24] = system: Mus musculus; assay: Antiparkinsonian activity in CFW mouse assessed as reversal of reserpine-induced catalepsy at 0.07 mmol/kg, sc measured every 30 mins up to 1.5 hrs; format: functional, organism-based; how it was run: as §4
# [25] = system: Rattus norvegicus; assay: Antiparkinsonian activity in Wistar rat assessed as reversal of reserpine-induced catalepsy at 0.15 mmol/kg, po measured every 30 mins up to 1.5 hrs; format: functional, organism-based
# [26] = system: Mus musculus; assay: Antiparkinsonian activity in CFW mouse assessed as reversal of reserpine-induced catalepsy at 0.15 mmol/kg, sc measured every 30 mins up to 1.5 hrs; format: functional, organism-based
# [27] = system: Mus musculus; assay: Antidepressant activity in CFW mouse assessed as reversal of reserpine-induced hypothermia by measuring temperature index at 0.07 mmol/kg, sc measured every 30 mins up to 1.5 hrs; format: functional
smiles,measurement,setting,value
CNC1CC2CC3CC(C2)C1C3.Cl (stereo not drawn),LD50 at 48 h,[1],2000 µmol/kg
same,LD50 at 48 h,[2],700 µmol/kg
same,Activity,[3],Active
same,Activity,[4],inactive
CNCCC12CC3CC(CC(C3)C1Br)C2.O=C(O)/C=C\C(=O)O (stereo not drawn),Activity,[5],5
same,Activity,[6],inactive
same,Activity,[7],Active
same,LD50 at 48 h,[1],1600 µmol/kg
same,LD50 at 48 h,[2],400 µmol/kg
Cl.c1ccc(CCNC2CC3CC4CC(C3)C2C4)cc1 (stereo in doubt; 12),LD50 at 48 h,[1],1000 µmol/kg
same,LD50 at 48 h,[2],300 µmol/kg
same,Activity,[8],5
Cl.NC1CC2CC3CC(C2)C1C3 (stereo not drawn),Activity,[9],inactive
same,LD50 at 48 h,[1],3200 µmol/kg
same,LD50 at 48 h,[2],800 µmol/kg
same,Activity,[10],inactive
Cl.c1ccc(CCNC2CC3CC4CC(C3)C2C4)cc1 (stereo in doubt; 13),Activity,[11],5
same,LD50,[12],0.5 mmol/kg
same,LD50,[13],0.2 mmol/kg
CNCC1CC2CC3CC(C2)C1C3.O=C(O)/C=C\C(=O)O (stereo not drawn),LD50 at 48 h,[1],1000 µmol/kg
same,LD50 at 48 h,[2],500 µmol/kg
same,Activity,[14],5
same,Activity,[15],inactive
CNCC12CC3CC(CC(C3)C1Cl)C2.Cl (stereo not drawn),Activity,[16],inactive
same,LD50 at 48 h,[1],1200 µmol/kg
same,LD50 at 48 h,[2],600 µmol/kg
same,Activity,[17],inactive
same,Activity,[18],Active
same,Ratio,[19],2
c1ccc(CCNC2CC3CC4CC(C3)C2C4)cc1 (stereo in doubt; 12),Activity,[20],Active
same,Activity,[21],inactive
CNCC12CC3CC(CC(C3)C1Br)C2.Cl (stereo not drawn),LD50 at 48 h,[1],1000 µmol/kg
same,LD50 at 48 h,[2],1000 µmol/kg
same,Activity,[22],Active
same,Activity,[21],Active
same,Ratio,[19],2
same,Activity,[23],5
c1ccc(CCNC2CC3CC4CC(C3)C2C4)cc1 (stereo in doubt; 13),Activity,[24],inactive
same,Activity,[21],Active
CNCCC12CC3CC(CC(C3)C1Cl)C2.Cl (stereo not drawn),Activity,[5],>10
same,Activity,[25],Active
same,Activity,[26],Active
same,LD50 at 48 h,[1],1500 µmol/kg
same,LD50 at 48 h,[2],600 µmol/kg
CN1CCN(CC2(O)CC3CC4CC(C3)C2C4)CC1.Cl (stereo not drawn),Activity,[26],inactive
same,Activity,[27],5
same,LD50 at 48 h,[1],2400 µmol/kg
same,LD50 at 48 h,[2],900 µmol/kg
